# ChEMBL document CHEMBL5058577, “EUbOPEN Chemogenomics Library 2 (Multiplex)” (2022)
# Tested on: U2OS
# Assay: Multiplex assay against U2OS
# Assay type: toxicity, cell-based
# Settings: human
# Outline: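 Compound was added to live cells that had been stained at seeding with Hoechst33342, BioTracker Green Microtubule Cytoskeleton Dye, MitoTracker Red and Annexin V Alexa Fluor 680, and imaging followed on a CQ1 microscope at 37°C and 5% CO2. CellPathfinder machine-learning gating divided cells into Hoechst high-intensity objects or normal cells, normal cells into healthy, pyknosed or fragmented nuclei, and pyknosed cells into mitotic or apoptotic. Tubulin, mitochondrial-mass and membrane-permeability phenotypes are per cents of healthy-nucleus cells.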
# [1] = 12 h, 1 µM, compound concentration 1 uM, replicate 1
# [2] = 12 h, 1 µM, compound concentration 1 uM, replicate 2
# [3] = 12 h, 10 µM, compound concentration 10 uM, replicate 1
# [4] = 12 h, 10 µM, compound concentration 10 uM, replicate 2
# [5] = 24 h, 1 µM, compound concentration 1 uM, replicate 1
# [6] = 24 h, 1 µM, compound concentration 1 uM, replicate 2
# [7] = 24 h, 10 µM, compound concentration 10 uM, replicate 1
# [8] = 24 h, 10 µM, compound concentration 10 uM, replicate 2
# [9] = 48 h, 1 µM, compound concentration 1 uM, replicate 1
# [10] = 48 h, 1 µM, compound concentration 1 uM, replicate 2
# [11] = 48 h, 10 µM, compound concentration 10 uM, replicate 1
# [12] = 48 h, 10 µM, compound concentration 10 uM, replicate 2
structure (smiles),measurement,setting,value
COc1c(C)cc(NC(=O)c2nn(Cc3ccc(F)cc3)c3c2CN(C(=O)c2ccc[nH]2)C[C@]3(C)C(N)=O)cc1C,Population Apoptotic (%),[1],65%
same,Population Fragmented Nuclei (%),[1],22%
same,Population Healthy Nuclei (%),[1],65%
same,Population Hoechst High Intensity Objects (%),[1],2%
same,Population Membrane Permeable-Phenotype (%),[1],8%
same,Population Mitochondria Different-Phenotype (%),[1],3%
same,Population Mitotic Cells (%),[1],34%
same,Population Normal (%),[1],97%
same,Population Pyknosed Nuclei (%),[1],12%
same,Population Tubulin-Different-Phenotype (%),[1],5%
same,Total Cell Count,[1],247
same,Population Apoptotic (%),[2],83%
same,Population Fragmented Nuclei (%),[2],21%
same,Population Healthy Nuclei (%),[2],72%
same,Population Mitochondria Different-Phenotype (%),[2],12%
same,Population Mitotic Cells (%),[2],16%
same,Population Pyknosed Nuclei (%),[2],6%
same,Population Tubulin-Different-Phenotype (%),[2],9%
same,Total Cell Count,[2],102
same,Population Apoptotic (%),[3],33%
same,Population Fragmented Nuclei (%),[3],26%
same,Population Healthy Nuclei (%),[3],43%
same,Population Hoechst High Intensity Objects (%),[3],9%
same,Population Membrane Permeable-Phenotype (%),[3],77%
same,Population Mitochondria Different-Phenotype (%),[3],90%
same,Population Mitotic Cells (%),[3],66%
same,Population Normal (%),[3],90%
same,Population Pyknosed Nuclei (%),[3],29%
same,Population Tubulin-Different-Phenotype (%),[3],95%
same,Total Cell Count,[3],223
same,Population Apoptotic (%),[4],60%
same,Population Fragmented Nuclei (%),[4],11%
same,Population Healthy Nuclei (%),[4],66%
same,Population Hoechst High Intensity Objects (%),[4],8%
same,Population Membrane Permeable-Phenotype (%),[4],54%
same,Population Mitochondria Different-Phenotype (%),[4],97%
same,Population Mitotic Cells (%),[4],39%
same,Population Normal (%),[4],91%
same,Population Pyknosed Nuclei (%),[4],21%
same,Population Tubulin-Different-Phenotype (%),[4],100%
same,Total Cell Count,[4],119
same,Population Apoptotic (%),[5],67%
same,Population Fragmented Nuclei (%),[5],16%
same,Population Healthy Nuclei (%),[5],71%
same,Population Hoechst High Intensity Objects (%),[5],5%
same,Population Membrane Permeable-Phenotype (%),[5],8%
same,Population Mitochondria Different-Phenotype (%),[5],6%
same,Population Mitotic Cells (%),[5],32%
same,Population Normal (%),[5],94%
same,Population Pyknosed Nuclei (%),[5],12%
same,Population Tubulin-Different-Phenotype (%),[5],7%
same,Total Cell Count,[5],265
same,Population Apoptotic (%),[6],61%
same,Population Fragmented Nuclei (%),[6],17%
same,Population Healthy Nuclei (%),[6],70%
same,Population Hoechst High Intensity Objects (%),[6],0%
same,Population Membrane Permeable-Phenotype (%),[6],7%
same,Population Mitochondria Different-Phenotype (%),[6],2%
same,Population Mitotic Cells (%),[6],38%
same,Population Normal (%),[6],99%
same,Population Pyknosed Nuclei (%),[6],11%
same,Population Tubulin-Different-Phenotype (%),[6],6%
same,Total Cell Count,[6],111
same,Population Apoptotic (%),[7],66%
same,Population Fragmented Nuclei (%),[7],26%
same,Population Healthy Nuclei (%),[7],41%
same,Population Hoechst High Intensity Objects (%),[7],12%
same,Population Membrane Permeable-Phenotype (%),[7],46%
same,Population Mitochondria Different-Phenotype (%),[7],92%
same,Population Mitotic Cells (%),[7],33%
same,Population Normal (%),[7],87%
same,Population Pyknosed Nuclei (%),[7],31%
same,Population Tubulin-Different-Phenotype (%),[7],94%
same,Total Cell Count,[7],216
same,Population Apoptotic (%),[8],65%
same,Population Fragmented Nuclei (%),[8],13%
same,Population Healthy Nuclei (%),[8],53%
same,Population Hoechst High Intensity Objects (%),[8],7%
same,Population Membrane Permeable-Phenotype (%),[8],49%
same,Population Mitochondria Different-Phenotype (%),[8],91%
same,Population Mitotic Cells (%),[8],34%
same,Population Normal (%),[8],92%
same,Population Pyknosed Nuclei (%),[8],33%
same,Population Tubulin-Different-Phenotype (%),[8],91%
same,Total Cell Count,[8],123
same,Population Apoptotic (%),[9],79%
same,Population Fragmented Nuclei (%),[9],18%
same,Population Healthy Nuclei (%),[9],68%
same,Population Hoechst High Intensity Objects (%),[9],2%
same,Population Membrane Permeable-Phenotype (%),[9],4%
same,Population Mitochondria Different-Phenotype (%),[9],3%
same,Population Mitotic Cells (%),[9],20%
same,Population Normal (%),[9],97%
same,Population Pyknosed Nuclei (%),[9],13%
same,Population Tubulin-Different-Phenotype (%),[9],2%
same,Total Cell Count,[9],365
same,Population Apoptotic (%),[10],84%
same,Population Fragmented Nuclei (%),[10],15%
same,Population Healthy Nuclei (%),[10],70%
same,Population Hoechst High Intensity Objects (%),[10],5%
same,Population Membrane Permeable-Phenotype (%),[10],9%
same,Population Mitochondria Different-Phenotype (%),[10],4%
same,Population Mitotic Cells (%),[10],15%
same,Population Normal (%),[10],94%
same,Population Tubulin-Different-Phenotype (%),[10],5%
same,Total Cell Count,[10],152
same,Population Apoptotic (%),[11],84%
same,Population Fragmented Nuclei (%),[11],31%
same,Population Healthy Nuclei (%),[11],24%
same,Population Hoechst High Intensity Objects (%),[11],17%
same,Population Membrane Permeable-Phenotype (%),[11],69%
same,Population Mitochondria Different-Phenotype (%),[11],85%
same,Population Mitotic Cells (%),[11],15%
same,Population Normal (%),[11],82%
same,Population Pyknosed Nuclei (%),[11],44%
same,Population Tubulin-Different-Phenotype (%),[11],90%
same,Total Cell Count,[11],212
same,Population Apoptotic (%),[12],87%
same,Population Fragmented Nuclei (%),[12],22%
same,Population Healthy Nuclei (%),[12],47%
same,Population Hoechst High Intensity Objects (%),[12],9%
same,Population Membrane Permeable-Phenotype (%),[12],50%
same,Population Mitochondria Different-Phenotype (%),[12],81%
same,Population Mitotic Cells (%),[12],12%
same,Population Normal (%),[12],90%
same,Population Pyknosed Nuclei (%),[12],29%
same,Population Tubulin-Different-Phenotype (%),[12],80%
same,Total Cell Count,[12],150
